The results in this text go back to ChEMBL document CHEMBL5344483, “Design and synthesis of novel chloropyridazine hybrids as promising anticancer agents acting by apoptosis induction and PARP-1 inhibition through a molecular hybridization strategy” (RSC Med Chem, 2024).

Data set [1] deals with MDA-MB-468. The data set can be described thus: Cytotoxicity against human MDA-MB-468 cells by SRB assay. Type of data set: functional, cell-based. The procedure, abridged:
(§1)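 Cells seeded at 3×10^3 per well and allowed to attach for 24 h. Exposed to […], 12.5, 25 and 50 µg/mL for 48 h, triplicate wells per concentration, with a 1% v/v DMSO vehicle. Fixed in 20% TCA, stained with 0.4% SRB, and OD read at 570 nm. IC50 from sigmoidal dose-response fit of survival fraction (treated/control OD).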

In data set [2] the test system is Huh-7. The data set can be described thus: Anticancer activity against human Huh-7 cells assessed as growth inhibition at 100 microg/mL by SRB assay relative to control. Format: functional. As to conditions: read-out: GI. In outline: (§2)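 Cells seeded at 3×10^3 per well and allowed to attach for 24 h. Treated with 100 µg/mL compound for 48 h, triplicate wells, with a 1% v/v DMSO vehicle control. Fixed in 20% TCA, stained with 0.4% SRB, and OD read at 570 nm. Survival fraction is treated OD/control OD.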
A general note: Sulforhodamine B stains cellular protein and so reports cell mass.

Data set [3] has as its system HNO 97 cell line. The data set can be described thus: Cytotoxicity against human HNO97 cells by SRB assay. Format: functional, cell-based. The procedure, abridged: as §1
For data set [4], the system named is SK-BR-3. Put plainly: Anticancer activity against human SK-BR-3 cells assessed as growth inhibition at 100 microg/mL by SRB assay relative to control. Type of data set: functional. As to conditions: read-out: GI. The procedure, abridged: as §2
In data set [5] the test system is MCF7. The data set can be described thus: Anticancer activity against human MCF7 cells assessed as growth inhibition at 100 microg/mL by SRB assay relative to control. Format: functional. As to conditions: read-out: GI. The procedure, abridged: as §2
Data set [6] concerns FaDu. The data set can be described thus: Anticancer activity against human FaDu cells assessed as growth inhibition at 100 microg/mL by SRB assay relative to control. Type of data set: functional. To be noted: read-out: GI. In outline: as §2
The test system of data set [7] is HeLa. Put plainly: Anticancer activity against human HeLa cells assessed as growth inhibition at 100 microg/mL by SRB assay relative to control. Format: functional. As to conditions: read-out: GI. In outline:
as §2

For data set [8], the system named is MDA-MB-468. Put plainly: Anticancer activity against human MDA-MB-468 cells assessed as growth inhibition at 100 microg/mL by SRB assay relative to control. Type of data set: functional. To be noted: read-out: GI. In outline:
as §2

Data set [9] deals with NCI-H460. Put plainly: Anticancer activity against human NCI-H460 cells assessed as growth inhibition at 100 microg/mL by SRB assay relative to control. Format: functional. To be noted: read-out: GI. The procedure, abridged: as §2
Data set [10] relates to A549. Put plainly: Anticancer activity against human A549 cells assessed as growth inhibition at 100 microg/mL by SRB assay relative to control. Type of data set: functional. As to conditions: read-out: GI. The procedure, abridged:
as §2

Data set [11] deals with HNO 97 cell line. Put plainly: Anticancer activity against human HNO97 cells assessed as growth inhibition at 100 microg/mL by SRB assay relative to control. Format: functional. As to conditions: read-out: GI. In outline:
as §2

In data set [12] the test system is FaDu. Put plainly: Cytotoxicity against human FaDu cells by SRB assay. Type of data set: functional, cell-based. In outline:
as §1

Data set [13] deals with A-375. The data set can be described thus: Anticancer activity against human A-375 cells assessed as growth inhibition at 100 microg/mL by SRB assay relative to control. To be noted: read-out: GI. Format: functional. In outline: as §2
The nature of data set [14]: Cytotoxicity against human HSF (VGS) cells assessed as growth inhibition at 100 microg/mL by SRB assay relative to control. Format: toxicity, cell-based. As to conditions: at 100 µg/mL, read-out: GI.
The subject of data set [15] is HCT-116. The data set can be described thus: Anticancer activity against human HCT-116 cells assessed as growth inhibition at 100 microg/mL by SRB assay relative to control. Format: functional. As to conditions: read-out: GI. The procedure, abridged: as §2
Data set [16] deals with MDA-MB-231. Put plainly: Antiproliferative activity against human MDA-MB-231 cells assessed as reduction in cell growth by coomassie Brilliant Blue staining based analysis. Format: functional.

pIC50: −log10 of the molar value. The source made the active and inactive calls. No cut-off for these calls is given here.

As usually defined, the pIC50 is −log10 of the IC50, conventionally taken in molar units. A higher pIC50 goes with a small IC50. As for `COc1cccc2c1C(=O)c1c(O)c3c(c(O)c1C2=O)C[C@@](O)(C(=O)CO)C[C@@H]3O[C@H]1C[C@H](N)[C@H](O)[C@H](C)O1` [DOXORUBICIN], the pIC50 in data set [1] was 5.17; in data set [3], 5.15; in data set [12] it was 4.85. For the same compound, the inhibition of growth at 100 µg/mL in data set [2] was found to be 69.6%; in data set [4], 71.1%; in data set [5] it was 75.6%; in data set [6], 84.5%; in data set [7] it was 73%; in data set [8] it was 94%. Also, the inhibition of growth at 100 µg/mL in [9] worked out at 75.5%; in data set [10] it was 66.7%; in [11], 84.5%; in data set [13], 84%; in data set [15] it was 82.9%. Besides, the inhibition at 100 microg/mL in [14] was 52.9%.
For `O=C(/C=C/c1ccc(Oc2ccc(Cl)nn2)cc1)c1ccccc1`, the outcome in [16] was Active. In addition, the negative-log IC50 (pIC50) is 4.58 in data set [1], 4.77 in [3] and 4.75 in [12]. Moreover, the inhibition of growth at 100 µg/mL was determined as 74.8% in data set [2]; 70.5% in [4]; 63% in [5]; 80.9% in data set [6]; 51% in data set [7]; 90.5% in data set [8]. Also, the inhibition of growth at 100 µg/mL in data set [9] is 55.9%; in [10], 66.4%; in [11], 85.3%; in data set [13], 29.3%; in data set [15], 39%. Also, in data set [14], the inhibition at 100 microg/mL stood at 52.2%.
With `COc1ccc(C(=O)/C=C/c2ccc(Oc3ccc(Cl)nn3)cc2)cc1`, the results for the negative-log IC50 (pIC50) in [1] and in data set [3] were 3.95 and 4.26, respectively. The inhibition of growth at 100 µg/mL came out at 71.4% in data set [2]; 66.7% in data set [4]; 62.1% in data set [5]; 68.2% in data set [6]; 58.4% in data set [7]; 85.6% in data set [8]. Also, the inhibition of growth at 100 µg/mL in data set [9] came out at 63.1%; in data set [10], 77%; in data set [11] it was 69.1%; in [13], 52.6%; in data set [15], 62.7%. Also, the inhibition at 100 microg/mL in data set [14] is 53.5%.
Regarding `O=C(/C=C/c1ccc(Oc2ccc(Cl)nn2)cc1)c1ccc([N+](=O)[O-])cc1`, the negative logarithm of the IC50 (pIC50) was 4.44 in [1], 4.54 in data set [3] and 4.22 in [12]. In addition, the inhibition of growth at 100 µg/mL came out at 72.1% in data set [2]; 74.8% in [4]; 72.9% in data set [5]; 82.7% in data set [6]; 63.9% in data set [7]; 91.9% in data set [8]. The inhibition of growth at 100 µg/mL in [9] came out at 64.2%; in data set [10], 75.1%; in data set [11], 88.6%; in data set [13], 62.2%; in data set [15], 55.1%. Besides, the inhibition at 100 microg/mL in data set [14] worked out at 65.6%.
Regarding `O=C1NC(=O)/C(=C\c2ccc(Oc3ccc(Cl)nn3)cc2)S1`, the pIC50 in data set [1] is 3.97. Further, the inhibition of growth at 100 µg/mL in data set [2] is 52.9%; in data set [4] it was 63.8%; in data set [5], 49.9%; in data set [6], 65.2%; in [7], 15.3%; in data set [8] it was 73%. Further, the inhibition of growth at 100 µg/mL came to 23.8% in data set [9]; 57.8% in data set [10]; 40.3% in [11]; 34.2% in [13]; 55.8% in data set [15]. For the same compound, the inhibition at 100 microg/mL in [14] came out at 56.9%.
As for `O=C(/C=C/c1ccc(Oc2ccc(Cl)nn2)cc1)c1ccc(OCc2ccccc2)cc1`, the pIC50 was 4.27 in data set [1], 4.13 in [3] and 4.10 in data set [12]. Moreover, the inhibition of growth at 100 µg/mL worked out at 73.9% in data set [2]; 73.2% in data set [4]; 71.7% in data set [5]; 85.4% in data set [6]; 68.2% in data set [7]; 89.8% in [8]. In addition, the inhibition of growth at 100 µg/mL is 46.9% in data set [9]; 77.1% in data set [10]; 85.5% in data set [11]; 67.2% in [13]; 61.4% in data set [15]. In data set [14], the inhibition at 100 microg/mL came to 67.8%.
In the case of `COc1ccc(COc2ccc(C(=O)/C=C/c3ccc(Oc4ccc(Cl)nn4)cc3)cc2)cc1`, the pIC50 is 4.03 in data set [1], 4.40 in data set [3] and 4.02 in data set [12]. Further, the inhibition of growth at 100 µg/mL in data set [2] turned out to be 69.3%; in [4], 60.8%; in data set [5] it was 60.6%; in data set [6], 75.5%; in [7] it was 40.4%; in data set [8], 88.4%. Also, the inhibition of growth at 100 µg/mL in data set [9] was 44.8%; in data set [10], 72%; in data set [11] it was 82.4%; in data set [13] it was 59.3%; in data set [15], 44%. In data set [14], the inhibition at 100 microg/mL came out at 53.5%.
`O=C(/C=C/c1ccc(Oc2ccc(Cl)nn2)cc1)c1ccc(OCc2ccc(F)c(Cl)c2)cc1`: the values for the pIC50 in data set [1] and in data set [3] were 4.44 and 4.52, respectively. Further, the inhibition of growth at 100 µg/mL in [2] turned out to be 61.9%; in data set [4] it was 49.8%; in data set [5], 47.2%; in data set [6], 61.8%; in data set [7] it was 36.2%; in data set [8], 78.2%. In addition, the inhibition of growth at 100 µg/mL was determined as 54.6% in data set [9]; 69.2% in data set [10]; 75.6% in [11]; 39% in [13]; 55% in data set [15]. In data set [14], the inhibition at 100 microg/mL is 54%.
As to `O=C(/C=C/c1ccc(Oc2ccc(Cl)nn2)cc1)c1ccc(OCc2ccc(OC(F)(F)F)cc2)cc1`, the negative-log IC50 (pIC50) in [1] is 4.17; in [3], 4.69; in data set [12], 4.08. Moreover, the inhibition of growth at 100 µg/mL amounted to 66.3% in [2]; 67.4% in data set [4]; 53.6% in [5]; 84.9% in [6]; 40.5% in [7]; 80.3% in data set [8]. The inhibition of growth at 100 µg/mL in data set [9] was determined as 49.7%; in data set [10], 57.8%; in data set [11] it was 81%; in data set [13], 53%; in data set [15], 39.6%. Besides, in data set [14], the inhibition at 100 microg/mL turned out to be 49.4%.
`O=C(/C=C/c1ccc(Oc2ccc(Cl)nn2)cc1)c1ccc(O)cc1`: the pIC50 was 3.93 in data set [1], 4.51 in data set [3] and 3.91 in data set [12]. Further, the inhibition of growth at 100 µg/mL in [2] was 72%; in [4], 68.2%; in [5], 68.5%; in [6] it was 85%; in data set [7], 73.2%; in data set [8], 79.2%. For the same compound, the inhibition of growth at 100 µg/mL in data set [9] was determined as 68.3%; in data set [10] it was 73.8%; in data set [11] it was 79.3%; in [13] it was 59.2%; in data set [15], 76.4%. Besides, the inhibition at 100 microg/mL in [14] came out at 61%.
